Measurements: ChEMBL document CHEMBL5257020, “Discovery of a 9-mer Cationic Peptide (LTX-315) as a Potential First in Class Oncolytic Peptide” (J Med Chem, 2016)
Where a SMILES comes first, the peptide text is derived from it. [ ]: non-standard residue; d: D form. ξ: configuration not given here. Bip = N[C@@H](Cc1ccc(-c2ccccc2)cc1)C(=O)O; ξDip = NC(C(=O)O)C(c1ccccc1)c1ccccc1

How the values were obtained:
[1] = system: Ramos; experiment: Cytotoxicity against human Ramos cells assessed as inhibition of cell proliferation incubated for 4 hrs by MTS assay; type: functional, cell-based
Summary of the method: (§1)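 Cells grown in RPMI-1640 with 2 mM L-glutamine and 10% FBS, plated, then held 24 h at 37 °C. Adherent lines washed once in FBS-free medium. Cells exposed 4 h at 37 °C, 5% CO2 in FBS-free medium to 10 concentrations (1/4 steps, 400 μM top). 1% Triton X-100 served as positive control. MTS/PMS added for 2 h, then OD 490 nm read. IC50 from semilog curves; three independent experiments, quadruplicate wells.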

[2] = system: Raji; experiment: Cytotoxicity against human Raji cells assessed as inhibition of cell proliferation incubated for 4 hrs by MTS assay; type: functional, cell-based; summary of the method: as §1
[3] = Cytotoxicity against human MINO cells assessed as inhibition of cell proliferation incubated for 4 hrs by MTS assay; type: functional, cell-based; summary of the method: as §1
[4] = system: KARPAS-299; experiment: Cytotoxicity against human KARPAS-299 cells assessed as inhibition of cell proliferation incubated for 4 hrs by MTS assay; type: functional, cell-based; settings: KARPAS-299, 4 h; summary of the method: as §1
[5] = system: CCRF-CEM; experiment: Cytotoxicity against human CCRF-CEM cells assessed as inhibition of cell proliferation incubated for 4 hrs by MTS assay; type: functional, cell-based; summary of the method: as §1
[6] = Cytotoxicity against mouse AT84 cells assessed as inhibition of cell proliferation incubated for 4 hrs by MTT assay; type: functional, cell-based; settings: AT84, 4 h
[7] = system: HL60/ADR; experiment: Cytotoxicity against human HL60/ADR cells assessed as inhibition of cell proliferation incubated for 4 hrs by MTS assay; type: functional, cell-based; summary of the method: as §1
[8] = system: IGROV-1; experiment: Cytotoxicity against human IGROV-1 cells assessed as inhibition of cell proliferation incubated for 4 hrs by MTS assay; type: functional, cell-based; settings: IGROV-1, 4 h; summary of the method: as §1
[9] = system: K562; experiment: Cytotoxicity in imatinib resistant human K562 cells assessed as inhibition of cell proliferation incubated for 4 hrs by MTS assay; type: functional, cell-based; settings: K562, 4 h
Summary of the method: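 Oncodesign panel MTS/PMS assay. Cells in RPMI-1640 + 10% FBS. After 24 h pre-plating, adherent lines washed in FBS-free medium. Cells exposed 4 h at 37 °C in FBS-free medium to 10 concentrations, 1/4 dilutions from 400 μM top. Triton X-100 (1% final) positive control. MTS/PMS added, 2 h, OD 490 nm. IC50 from semilog curves. Three independent experiments, quadruplicate wells.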

[10] = system: Daudi; experiment: Cytotoxicity against human Daudi cells assessed as inhibition of cell proliferation incubated for 4 hrs by MTS assay; type: functional, cell-based; summary of the method: as §1
[11] = system: Toledo; experiment: Cytotoxicity against human Toledo cells assessed as inhibition of cell proliferation incubated for 4 hrs by MTS assay; type: functional, cell-based; summary of the method: as §1
[12] = system: U-937; experiment: Cytotoxicity against human U-937 cells assessed as inhibition of cell proliferation incubated for 4 hrs by MTS assay; type: functional, cell-based; settings: U-937, 4 h; summary of the method: as §1
[13] = system: RPMI-8226; experiment: Cytotoxicity against human RPMI-8226 cells assessed as inhibition of cell proliferation incubated for 4 hrs by MTS assay; type: functional, cell-based; settings: RPMI-8226, 4 h; summary of the method: as §1
[14] = system: SH-SY5Y; experiment: Cytotoxicity against human SH-SY5Y cells assessed as inhibition of cell proliferation incubated for 4 hrs by MTS assay; type: functional, cell-based; summary of the method: as §1
[15] = system: SK-N-AS; experiment: Cytotoxicity against human SK-N-AS cells assessed as inhibition of cell proliferation incubated for 4 hrs by MTS assay; type: functional, cell-based; summary of the method: as §1
[16] = system: MDA-MB-435S; experiment: Cytotoxicity against human MDA-MB-435S cells assessed as inhibition of cell proliferation incubated for 4 hrs by MTS assay; type: functional, cell-based; summary of the method: as §1
[17] = system: T47D; experiment: Cytotoxicity against human T47D cells assessed as inhibition of cell proliferation incubated for 4 hrs by MTS assay; type: functional, cell-based; summary of the method: as §1
[18] = system: HCT-15; experiment: Cytotoxicity against human HCT-15 cells assessed as inhibition of cell proliferation incubated for 4 hrs by MTS assay; type: functional, cell-based; settings: HCT-15, 4 h; summary of the method: as §1
[19] = system: HT-29; experiment: Cytotoxicity against human HT-29 cells assessed as inhibition of cell proliferation incubated for 4 hrs by MTS assay; type: functional, cell-based; settings: HT-29, 4 h; summary of the method: as §1
[20] = Cytotoxicity against human HUVEC-C cells assessed as inhibition of cell proliferation incubated for 4 hrs by MTS assay; type: toxicity, cell-based; summary of the method: as §1
[21] = system: 786-0; experiment: Cytotoxicity against human 786-0 cells assessed as inhibition of cell proliferation incubated for 4 hrs by MTS assay; type: functional, cell-based; settings: 786-0, 4 h; summary of the method: as §1
[22] = system: A498; experiment: Cytotoxicity against human A498 cells assessed as inhibition of cell proliferation incubated for 4 hrs by MTS assay; type: functional, cell-based; settings: A498, 4 h; summary of the method: as §1
[23] = system: HepG2; experiment: Cytotoxicity against human HepG2 cells assessed as inhibition of cell proliferation incubated for 4 hrs by MTS assay; type: functional, cell-based; settings: HepG2, 4 h; summary of the method: as §1
[24] = system: SK-HEP1; experiment: Cytotoxicity against human SK-HEP1 cells assessed as inhibition of cell proliferation incubated for 4 hrs by MTS assay; type: functional, cell-based; settings: SK-HEP1, 4 h; summary of the method: as §1
[25] = system: A549; experiment: Cytotoxicity against human A549 cells assessed as inhibition of cell proliferation incubated for 4 hrs by MTS assay; type: functional, cell-based; settings: A549, 4 h; summary of the method: as §1
[26] = system: Calu-6; experiment: Cytotoxicity against human Calu-6 cells assessed as inhibition of cell proliferation incubated for 4 hrs by MTS assay; type: functional, cell-based; settings: Calu-6, 4 h; summary of the method: as §1
[27] = Cytotoxicity against human MRC5 cells assessed as inhibition of cell proliferation incubated for 4 hrs by MTS assay; type: toxicity, cell-based; summary of the method: as §1
[28] = system: NCI-H460; experiment: Cytotoxicity against human NCI-H460 cells assessed as inhibition of cell proliferation incubated for 4 hrs by MTS assay; type: functional, cell-based; settings: NCI-H460, 4 h; summary of the method: as §1
[29] = system: OVCAR-3; experiment: Cytotoxicity against human OVCAR-3 cells assessed as inhibition of cell proliferation incubated for 4 hrs by MTS assay; type: functional, cell-based; settings: OVCAR-3, 4 h; summary of the method: as §1
[30] = system: SK-OV-3; experiment: Cytotoxicity against human SK-OV-3 cells assessed as inhibition of cell proliferation incubated for 4 hrs by MTS assay; type: functional, cell-based; settings: SK-OV-3, 4 h; summary of the method: as §1
[31] = system: BXPC-3; experiment: Cytotoxicity against human BXPC-3 cells assessed as inhibition of cell proliferation incubated for 4 hrs by MTS assay; type: functional, cell-based; settings: BXPC-3, 4 h; summary of the method: as §1
[32] = system: PANC-1; experiment: Cytotoxicity against human PANC-1 cells assessed as inhibition of cell proliferation incubated for 4 hrs by MTS assay; type: functional, cell-based; settings: PANC-1, 4 h; summary of the method: as §1
[33] = system: PC-3; experiment: Cytotoxicity against human PC-3 cells assessed as inhibition of cell proliferation incubated for 4 hrs by MTS assay; type: functional, cell-based; settings: PC-3, 4 h; summary of the method: as §1
[34] = system: A-431; experiment: Cytotoxicity against human A-431 cells assessed as inhibition of cell proliferation incubated for 4 hrs by MTS assay; type: functional, cell-based; settings: A-431, 4 h; summary of the method: as §1
[35] = system: Malme-3M; experiment: Cytotoxicity against human Malme-3M cells assessed as inhibition of cell proliferation incubated for 4 hrs by MTS assay; type: functional, cell-based; summary of the method: as §1
[36] = system: SK-MEL-2; experiment: Cytotoxicity against human SK-MEL-2 cells assessed as inhibition of cell proliferation incubated for 4 hrs by MTS assay; type: functional, cell-based; settings: SK-MEL-2, 4 h; summary of the method: as §1
[37] = Cytotoxicity against human Hs 445 cells assessed as inhibition of cell proliferation incubated for 4 hrs by MTS assay; type: functional, cell-based; settings: Hs 445, 4 h; summary of the method: as §1
[38] = Cytotoxicity against human U-87 MG cells assessed as inhibition of cell proliferation incubated for 4 hrs by MTS assay; type: functional, cell-based, U-87MG ATCC; summary of the method: as §1
[39] = system: COLO 205; experiment: Cytotoxicity against human COLO 205 cells assessed as inhibition of cell proliferation incubated for 4 hrs by MTS assay; type: functional, cell-based; settings: COLO 205, 4 h; summary of the method: as §1

SMILES: NCCCC[C@H](NC(=O)C(NC(=O)[C@H](Cc1c[nH]c2ccccc12)NC(=O)[C@H](CCCCN)NC(=O)[C@H](CCCCN)NC(=O)[C@H](Cc1c[nH]c2ccccc12)NC(=O)[C@H](Cc1c[nH]c2ccccc12)NC(=O)[C@H](CCCCN)NC(=O)[C@@H](N)CCCCN)C(c1ccccc1)c1ccccc1)C(N)=O (stereo partly drawn) (H-KKWWKKW[ξDip]K-NH2)
- IC50 [1]: 1700 nM
- IC50 [2]: 4.9 µM
- IC50 [3]: 3.7 µM
- IC50 [4]: 4.8 µM
- IC50 [5]: 2.6 µM
- IC50 [6]: 11 µM
- IC50 [7]: 3 µM
- IC50 [8]: 6.4 µM
- IC50 [9]: 3 µM
- IC50 [10]: 4 µM
- IC50 [11]: 2.3 µM
- IC50 [12]: 1200 nM
- IC50 [13]: 1900 nM
- IC50 [14]: 3.3 µM
- IC50 [15]: 2.5 µM
- IC50 [16]: 3.1 µM
- IC50 [17]: 1200 nM
- IC50 [18]: 3.8 µM
- IC50 [19]: 3.3 µM
- IC50 at 4 h [20]: 16.3 µM
- IC50 [21]: 5.8 µM
- IC50 [22]: 2.9 µM
- IC50 [23]: 6.7 µM
- IC50 [24]: 5.1 µM
- IC50 [25]: 2.8 µM
- IC50 [26]: 2.1 µM
- IC50 at 4 h [27]: 9.2 µM
- IC50 [28]: 3.4 µM
- IC50 [29]: 5.2 µM
- IC50 [30]: 7.2 µM
- IC50 [31]: 3.7 µM
- IC50 [32]: 3.8 µM
- IC50 [33]: 4.4 µM
- IC50 [34]: 3.2 µM
- IC50 [35]: 3.3 µM
- IC50 [36]: 5.2 µM
- IC50 [37]: 1700 nM
- IC50 [38]: 6.6 µM
- IC50 [39]: 2.6 µM

SMILES: NCCCC[C@H](NC(=O)[C@H](Cc1c[nH]c2ccccc12)NC(=O)[C@H](Cc1c[nH]c2ccccc12)NC(=O)[C@H](CCCCN)NC(=O)[C@H](CCCCN)NC(=O)[C@H](Cc1c[nH]c2ccccc12)NC(=O)[C@H](Cc1ccc(-c2ccccc2)cc1)NC(=O)[C@H](CCCCN)NC(=O)[C@@H](N)CCCCN)C(N)=O (H-KK[Bip]WKKWWK-NH2)
- IC50 [1]: 3800 nM
- IC50 [2]: 8.7 µM
- IC50 [3]: 5.9 µM
- IC50 [4]: 8.7 µM
- IC50 [5]: 5.3 µM
- IC50 [6]: 11.3 µM
- IC50 [7]: 4.9 µM
- IC50 [8]: 14.3 µM
- IC50 [9]: 7.6 µM
- IC50 [10]: 7.9 µM
- IC50 [11]: 5.4 µM
- IC50 [12]: 2700 nM
- IC50 [13]: 4100 nM
- IC50 [14]: 8.8 µM
- IC50 [15]: 6 µM
- IC50 [16]: 9.8 µM
- IC50 [17]: 2400 nM
- IC50 [18]: 10 µM
- IC50 [19]: 8.9 µM
- IC50 at 4 h [20]: 33 µM
- IC50 [21]: 13.8 µM
- IC50 [22]: 6.4 µM
- IC50 [23]: 8.7 µM
- IC50 [24]: 7.9 µM
- IC50 [25]: 7.8 µM
- IC50 [26]: 4.9 µM
- IC50 at 4 h [27]: 27.9 µM
- IC50 [28]: 8.7 µM
- IC50 [29]: 14.1 µM
- IC50 [30]: 12.6 µM
- IC50 [31]: 8.2 µM
- IC50 [32]: 9.5 µM
- IC50 [33]: 10.1 µM
- IC50 [34]: 7.1 µM
- IC50 [35]: 7.1 µM
- IC50 [36]: 11 µM
- IC50 [37]: 2500 nM
- IC50 [38]: 16.9 µM
- IC50 [39]: 5.7 µM
